Reference: ChEMBL document CHEMBL4257481, “Synthesis and radioprotective effects of novel benzyl naphthyl sulfoxide (sulfone) derivatives transformed from Ex-RAD” (Medchemcomm, 2018)
Active and inactive are the calls of the source. The calls are words filed in the database; no cut-off is given here.

These compounds were tested on HUVEC (assay: Radioprotective activity against 60Co gamma-irradiation-mediated cytotoxicity in HUVEC assessed as survival rate at 20 uM preincubated for 24 hrs followed by gamma-irradiation and measured after 4 days by MTS assay relative to control). Settings: Homo sapiens, light or radiation study, read-out: Survival.
Assay type: functional
Summary of the method: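 HUVECs in RPMI-1640 with 10% FBS, seeded 4000 cells per mL. After 24 h, exposed to compound from a 100 mM DMSO stock (final 20 µM) for 24 h. Then ⁶⁰Co γ-irradiated at 8.0 Gy, 0.93 Gy min⁻¹, and cultured 4 days with medium changes. MTS added for 3 h at 37 °C and A492 read. Survival calculated relative to non-irradiated cells; mean of three independent experiments.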
For `O=S(=O)(Cc1ccccc1F)c1ccc2cc(Br)ccc2c1`, the viability at 20 µM was 52.4%. With `[O-][S+](Cc1ccc(F)cc1)c1ccc2cc(Br)ccc2c1` (centres undefined) the viability at 20 µM was 77.2%. For `[O-][S+](Cc1ccc(Cl)cc1)c1ccc2ccccc2c1` (centres undefined), the viability at 20 µM was 57.2%. With `[O-][S+](Cc1ccc(Br)cc1)c1ccc2ccccc2c1` (centres undefined) the viability at 20 µM was 59.3%. Work on `[O-][S+](Cc1ccc(F)cc1)c1ccc2ccccc2c1` (centres undefined) yielded a viability at 20 µM of 52%. Work on `O=S(=O)(Cc1ccccc1Cl)c1ccc2cc(Br)ccc2c1` yielded a viability at 20 µM of 56.7%. `[O-][S+](Cc1ccccc1F)c1ccc2cc(Br)ccc2c1` (centres undefined) was tested, and the viability at 20 µM was 51.3%. `O=S(=O)(Cc1ccc(Br)cc1)c1ccc2cc(Br)ccc2c1` was tested, and the viability at 20 µM was 53.1%. `O=C(O)c1ccc(/C=C/S(=O)(=O)Cc2ccc(Cl)cc2)cc1` [RECILISIB SODIUM] gave a viability at 20 µM of 57.5%. For `[O-][S+](Cc1cccc(Cl)c1)c1ccc2cc(Br)ccc2c1` (centres undefined), the viability at 20 µM was 55.1%.

These compounds were tested on HUVEC (assay: Radioprotective activity against 60Co gamma-irradiation-mediated cytotoxicity in HUVEC assessed as increase in survival rate at 40 uM preincubated for 24 hrs followed by gamma-irradiation and measured after 4 days by MTS assay relative to control). Settings: Homo sapiens.
Assay type: functional, cell-based
Summary of the method: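 HUVECs seeded at 4000 cells/mL in RPMI-1640 with 10% FBS. After 24 h, compound added at 40 µM (diluted from 100 mM DMSO stock) for 24 h, then 8.0 Gy 60Co γ at 0.93 Gy/min. Cells grown 4 days with medium changed every 2 days, then MTS for 3 h at 37 °C and A492 read. Survival = blank-corrected OD relative to unirradiated cells; mean of three experiments.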
`O=S(=O)(Cc1ccccc1F)c1ccc2cc(Br)ccc2c1` was tested, and the Activity was “Active”. For `[O-][S+](Cc1ccc(F)cc1)c1ccc2cc(Br)ccc2c1` (centres undefined), the Activity was “Active”. For `[O-][S+](Cc1ccc(Cl)cc1)c1ccc2ccccc2c1` (centres undefined), the Activity was “Active”. `[O-][S+](Cc1ccc(Br)cc1)c1ccc2ccccc2c1` (centres undefined) was tested, and the Activity was “Active”. With `[O-][S+](Cc1ccc(F)cc1)c1ccc2ccccc2c1` (centres undefined) the Activity was “Active”. With `O=S(=O)(Cc1ccccc1Cl)c1ccc2cc(Br)ccc2c1` the Activity was “Active”. For `[O-][S+](Cc1ccccc1F)c1ccc2cc(Br)ccc2c1` (centres undefined), the Activity was “Active”. For `O=S(=O)(Cc1ccc(Br)cc1)c1ccc2cc(Br)ccc2c1`, the Activity was “Active”. In the case of `O=C(O)c1ccc(/C=C/S(=O)(=O)Cc2ccc(Cl)cc2)cc1` [RECILISIB SODIUM], the Activity is reported as “Active”. In the case of `[O-][S+](Cc1cccc(Cl)c1)c1ccc2cc(Br)ccc2c1` (centres undefined), the Activity is reported as “Active”.

These compounds were tested on HUVEC (assay: Cytotoxicity against HUVEC at 100 uM after 24 hrs by MTS assay). Settings: human.
Assay type: cell-based
Summary of the method: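 HUVECs grown in RPMI-1640 with 10% FBS and penicillin/streptomycin, pH 7.2, 37 °C, 5% CO2, then trypsinized at 80% confluence. Compound exposure at 100 µM, with viability read by MTS tetrazolium assay.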
`O=S(=O)(Cc1ccccc1F)c1ccc2cc(Br)ccc2c1` was tested, and the Activity was “Non-Toxic”. In the case of `[O-][S+](Cc1ccc(F)cc1)c1ccc2cc(Br)ccc2c1` (centres undefined), the Activity is reported as “Non-Toxic”. In the case of `[O-][S+](Cc1ccc(Cl)cc1)c1ccc2ccccc2c1` (centres undefined), the Activity is reported as “Non-Toxic”. With `[O-][S+](Cc1ccc(Br)cc1)c1ccc2ccccc2c1` (centres undefined) the Activity was “Non-Toxic”. With `[O-][S+](Cc1ccc(F)cc1)c1ccc2ccccc2c1` (centres undefined) the Activity was “Non-Toxic”. For `O=S(=O)(Cc1ccccc1Cl)c1ccc2cc(Br)ccc2c1`, the Activity was “Non-Toxic”. `[O-][S+](Cc1ccccc1F)c1ccc2cc(Br)ccc2c1` (centres undefined) was tested, and the Activity was “Non-Toxic”. In the case of `O=S(=O)(Cc1ccc(Br)cc1)c1ccc2cc(Br)ccc2c1`, the Activity is reported as “Non-Toxic”. In the case of `[O-][S+](Cc1cccc(Cl)c1)c1ccc2cc(Br)ccc2c1` (centres undefined), the Activity is reported as “Non-Toxic”.

These compounds were tested on HUVEC (assay: Radioprotective activity against 60Co gamma-irradiation-induced DNA damage in HUVEC after 24 hrs by comet assay). Settings: Homo sapiens.
Assay type: functional, cell-based
Summary of the method: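 HUVECs (RPMI-1640, 10% FBS) incubated with compound 24 h, then given 6.0 Gy 60Co γ at 0.93 Gy/min. At 24 h post-irradiation, cells (1 × 10^5/mL) were embedded in comet agarose and lysed 30 min at 4 °C. Alkaline unwinding (300 mM NaOH, 1 mM EDTA, pH > 13) ran 30 min, then electrophoresis at 1.0 V/cm, 20 min. Vista green stain; tail length (µm) of 50 comets/slide; three repeats.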
`[O-][S+](Cc1ccc(F)cc1)c1ccc2cc(Br)ccc2c1` (centres undefined) was tested, and the Activity was “Active”.

The compounds below were run on Mus musculus (assay: Radioprotective activity against 60Co gamma-irradiation-induced toxicity in C57/BL mouse assessed as survival rate at 300 mg/kg, ip administered 15 mins and 24 hrs prior to irradiation and measured over 30 days post irradiation (reference value: 50%)). Settings: light or radiation study.
Assay type: functional
For `[O-][S+](Cc1ccc(F)cc1)c1ccc2cc(Br)ccc2c1` (centres undefined), the survival at 300 mg/kg was 100%.

Each compound was assayed on Mus musculus (assay: Radioprotective activity against 60Co gamma-irradiation-induced toxicity in C57/BL mouse assessed as survival rate at 5 mg/kg, ig administered 24 hrs prior to irradiation and measured over 30 days post irradiation (reference value: 50%)). Settings: light or radiation study, po.
Assay type: functional
With `C#C[C@]1(O)[C@H](O)C[C@H]2[C@@H]3CCc4cc(OC5CCCC5)ccc4[C@H]3CC[C@@]21C` [NYLESTRIOL] the survival at 5 mg/kg was 100%.

The compounds below were run on Mus musculus (assay: Radioprotective activity against 60Co gamma-irradiation-induced toxicity in C57/BL mouse assessed as survival rate at 300 mg/kg, sc administered 15 mins and 24 hrs prior to irradiation and measured over 30 days post irradiation (reference value: 50%)). Settings: light or radiation study.
Assay type: functional
Work on `O=C(O)c1ccc(/C=C/S(=O)(=O)Cc2ccc(Cl)cc2)cc1` [RECILISIB SODIUM] yielded a survival at 300 mg/kg of 60%.

Each compound was assayed on Mus musculus (assay: Radioprotective activity against 60Co gamma-irradiation-induced body weight loss in C57/BL mouse assessed as increase in body weight at 300 mg/kg, ip administered 15 mins and 24 hrs prior to irradiation and measured over 10 to 30 days post irradiation). Settings: not given.
Assay type: functional, organism-based
In the case of `[O-][S+](Cc1ccc(F)cc1)c1ccc2cc(Br)ccc2c1` (centres undefined), the Activity is reported as “Active”.
